Several values for one entry are separate records, joined by “and”; a condition that tells them apart may be missing. Equal values may be shown once.
Tests used:
RSV = details: cited from earlier work
RSV-A Memphis 37b [1] = test: RSV challenge study: viral load in nasal wash by RT-qPCR; assay type: in vivo, human; details: for AUC VL from baseline through day 12 / Reduction in AUC VL vs placebo: 5 mg BID nebulized; for AUC VL from baseline through day 12 / Peak VL / Time to nondetectability (or <1 log) of RSV RNA / VL at 2.5 d (peak at placebo) after first dose / VL slope: baseline to 24 h after first dose / VL slope: baseline to 48 h after first dose: LS mean (SD)
In short: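 Nasal washes collected twice daily were assayed for RSV RNA by RT-qPCR (Simplexa) and expressed as log10 PFUe/mL. ITT-I was defined as PCR-positive just before dosing, or positive on at least two later occasions. Nebulized 5 mg or placebo was given every 12 h for 5 days, starting about 12 h after detection or on day 6. Viral load AUC, peak and time to nondetectability were analysed by a mixed-effects model and t test.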

RSV-A Memphis 37b [2] = test: RSV challenge study: symptom score and mucous weight; assay type: in vivo, human; details: for AUC of mucous weight from baseline through day 12 / AUC of symptom score from baseline through day 12: LS mean (SD)
In short: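 Volunteers with low serum neutralizing titres were challenged with RSV-A Memphis 37b. Dosing with 5 mg or placebo by nebulizer every 12 h for 5 days began about 12 h after RT-qPCR detection or on the morning of day 6, whichever came first. Symptoms were self-recorded in diaries three times daily, and mucus was weighed daily from used facial tissues. AUCs were computed and group means compared by t test in the ITT-I population.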

[3] = RSV challenge study: safety; assay type: in vivo, human
In short: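 This was a randomized, single-blind, placebo-controlled study in healthy adults inoculated intranasally on day 0 and held in quarantine for 15 days. They received 5 mg or placebo by nebulizer and facemask every 12 h for 5 days. The ITT population comprised those inoculated who received at least one dose. Adverse events (counted as subjects reporting them), laboratory values, vital signs, ECG and spirometry were recorded through day 28 (±3 days).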

[4] = Plasma pharmacokinetics after repeated nebulized dosing; assay type: in vivo, human
In short: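 Healthy adults aged 18–55 received 5 mg nebulized by facemask every 12 h for 5 days (10 doses), with the first dose either in the morning (schedule A) or the evening (schedule B). Serial plasma samples were assayed by LC–MS/MS after liquid–liquid extraction, using a D4-labelled internal standard (LLOQ 0.1 ng/mL; range 0.1–100 ng/mL). Tmax was timed from the end of inhalation, and values are geometric means of both schedules.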

SMILES: CS(=O)(=O)CCCn1c(Cn2c(=O)n(CC(F)(F)F)c3ccncc32)cc2cc(Cl)ccc21 [JNJ-53718678]
- AUC reduction of viral load in RSV challenge study (RSV): 41%–53%

SMILES: Cc1cnc(N2CC3(CCOCC3)C2)c(C(=O)Nc2ccc(C(=O)N3CCc4cc(C(=O)Nc5c(C)cccc5F)sc4-c4ccccc43)cc2)c1 [PC786, N-(2-fluoro-6-methylphenyl)-6-(4-(5-methyl-2-(7-oxa-2-azaspiro [3.5]nonan-2-yl)nicotinamido)benzoyl)-5,6-dihydro-4H-benzo[b]thieno[2,3-d]azepine-2-carboxamide]
- AUC VL from baseline through day 12 (RSV-A Memphis 37b [1]; ITT-I (n = 22)): 274.1 log10 PFUe/mL × h and 274.1 (234.42) log10 PFUe/mL × h
- Reduction in AUC VL vs placebo (RSV-A Memphis 37b [1]; ITT-I): 32.57%
- Peak VL (RSV-A Memphis 37b [1]; ITT-I): 3.4 (1.76) log10 PFUe/mL
- Time to nondetectability (or <1 log) of RSV RNA (RSV-A Memphis 37b [1]; ITT-I): 4.6 (3.75) d
- VL at 2.5 d (peak at placebo) after first dose (RSV-A Memphis 37b [1]; ITT-I): 2.0 (1.82) log10 PFUe/mL
- VL slope: baseline to 24 h after first dose (RSV-A Memphis 37b [1]; ITT-I): 0.8 (1.89) log10 PFUe/mL/24 h
- VL slope: baseline to 48 h after first dose (RSV-A Memphis 37b [1]; ITT-I): 0.6 (1.52) log10 PFUe/mL/48 h
- AUC VL from baseline through day 12 (RSV-A Memphis 37b [1]; ITT-IS (n = 19, post hoc)): 325.8 (199.19) log10 PFUe/mL × h
- Reduction in AUC VL vs placebo (RSV-A Memphis 37b [1]; ITT-IS): 34% and 34.25%
- Peak VL (RSV-A Memphis 37b [1]; ITT-IS): 3.7 (1.30) log10 PFUe/mL
- Time to nondetectability (or <1 log) of RSV RNA (RSV-A Memphis 37b [1]; ITT-IS): 4.9 (4.13) d
- VL at 2.5 d (peak at placebo) after first dose (RSV-A Memphis 37b [1]; ITT-IS): 2.3 (1.66) log10 PFUe/mL
- VL slope: baseline to 24 h after first dose (RSV-A Memphis 37b [1]; ITT-IS): 0.7 (1.50) log10 PFUe/mL/24 h
- VL slope: baseline to 48 h after first dose (RSV-A Memphis 37b [1]; ITT-IS): 0.6 (1.45) log10 PFUe/mL/48 h
- AUC of mucous weight from baseline through day 12 (RSV-A Memphis 37b [2]; ITT-I): 11.8 (22.99) g × No. of days
- AUC of symptom score from baseline through day 12 (RSV-A Memphis 37b [2]; ITT-I): 192.3 (244.97) score × h
- Mean AUC of mucous weight lower than placebo (RSV-A Memphis 37b [2]; ITT-I, P = .1095): 38%
- AUC of total symptom score lower than placebo (RSV-A Memphis 37b [2]; ITT-I, not statistically significant): 29%
- AUC of mucous weight from baseline through day 12 (RSV-A Memphis 37b [2]; ITT-IS): 12.7 (24.69) g × No. of days
- AUC of symptom score from baseline through day 12 (RSV-A Memphis 37b [2]; ITT-IS): 221.2 (252.05) score × h
- Reduction of mean AUC of mucous weight vs placebo (RSV-A Memphis 37b [2]; ITT-IS, P = .0126): 46%
- Conjunctivitis attributed to study drug, subjects ([3]; ITT (n = 28), 5 mg BID): 0 No. (%)
- FEV1 decreased attributed to study drug, subjects ([3]; ITT (n = 28), 5 mg BID): 0 No. (%)
- Headache attributed to study drug, events ([3]; ITT (n = 28), 5 mg BID): 1 No. of Events
- Headache attributed to study drug, subjects ([3]; ITT (n = 28), 5 mg BID): 1 (3.6) No. (%)
- No. of subjects with AEs attributed to study drug ([3]; ITT (n = 28), 5 mg BID): 1 (3.6) No. (%)
- Photophobia attributed to study drug, subjects ([3]; ITT (n = 28), 5 mg BID): 0 No. (%)
- No. of subjects with AEs (TEAEs) ([3]; ITT (n = 28), 5 mg BID, first dose to day 28): 12 No. (%) and 12 (42.9) No. (%)
- Serious adverse events, deaths, other significant AEs ([3]; nebulized 5 mg BID for 5 days): no serious adverse events
- Tolerability ([3]; nebulized 5 mg BID for 5 days, healthy subjects inoculated with RSV): well tolerated
- Time at which steady state was reached ([4]; 5 mg BID): ≤ 4 days
- AUC ([4]; human, inhaled, 5 mg): 11.7 ng·h/mL
- Cmax ([4]; human, inhaled, 5 mg, Mean plasma Cmax, 5 mg BID nebulized): 1.5 ng/mL
- half-life ([4]; human, inhaled, 5 mg, t½, apparent terminal half-life, geometric mean (CV%)): 12.1 h
- Tmax ([4]; repeated 5 mg BID, median (range), after end of inhalation): 0.542 (0.383–2.08) h

From paper PMC9200148 (The Journal of Infectious Diseases, 2020)
